Calls of active or inactive are those of the source.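 How the source made its calls: active means IC50 of 10 µM or lower on HIF-2a in both cell lines, but not on HIF-1a; inactive means the rest, including compounds also potent on HIF-1a.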
What was measured:
Assay in all cases: HIF reporter inhibition across pancreatic and renal lines – cell-based, luminescence, MIAPaCa-2, 786-0, panel, SAR follow-up (AID 652011)
HIF1a = details: MIAPaCa-2/PANC HIF reporter, luciferase luminescence, desferoxamine, overnight
Summary of the method: (§1)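 Probe or stimulus – desferoxamine stimulus · Times – overnight compound incubation at 37 °C, 10 min reagent · Doses – compounds from 10 mM and 0.3125 mM stocks, 1% DMSO final · Technique – luminescence, One-Glo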

[1] = target: Endothelial PAS domain-containing protein 1 (Homo sapiens) (UniProt Q99814); details: MIAPaCa-2/PANC HIF reporter, luciferase luminescence, desferoxamine, overnight; HIF2a PANC cells; mean of runs
Summary of the method: as §1

HIF2a PANC = details: MIAPaCa-2/PANC HIF reporter, luciferase luminescence, desferoxamine, overnight
Summary of the method: as §1

[2] = run 1, individual run IC50, panel line
[3] = run 2, individual run IC50, panel line

Endothelial PAS domain-containing protein 1 (Homo sapiens), sequence (Q99814 whole entry, looked up, the tested form may be a part): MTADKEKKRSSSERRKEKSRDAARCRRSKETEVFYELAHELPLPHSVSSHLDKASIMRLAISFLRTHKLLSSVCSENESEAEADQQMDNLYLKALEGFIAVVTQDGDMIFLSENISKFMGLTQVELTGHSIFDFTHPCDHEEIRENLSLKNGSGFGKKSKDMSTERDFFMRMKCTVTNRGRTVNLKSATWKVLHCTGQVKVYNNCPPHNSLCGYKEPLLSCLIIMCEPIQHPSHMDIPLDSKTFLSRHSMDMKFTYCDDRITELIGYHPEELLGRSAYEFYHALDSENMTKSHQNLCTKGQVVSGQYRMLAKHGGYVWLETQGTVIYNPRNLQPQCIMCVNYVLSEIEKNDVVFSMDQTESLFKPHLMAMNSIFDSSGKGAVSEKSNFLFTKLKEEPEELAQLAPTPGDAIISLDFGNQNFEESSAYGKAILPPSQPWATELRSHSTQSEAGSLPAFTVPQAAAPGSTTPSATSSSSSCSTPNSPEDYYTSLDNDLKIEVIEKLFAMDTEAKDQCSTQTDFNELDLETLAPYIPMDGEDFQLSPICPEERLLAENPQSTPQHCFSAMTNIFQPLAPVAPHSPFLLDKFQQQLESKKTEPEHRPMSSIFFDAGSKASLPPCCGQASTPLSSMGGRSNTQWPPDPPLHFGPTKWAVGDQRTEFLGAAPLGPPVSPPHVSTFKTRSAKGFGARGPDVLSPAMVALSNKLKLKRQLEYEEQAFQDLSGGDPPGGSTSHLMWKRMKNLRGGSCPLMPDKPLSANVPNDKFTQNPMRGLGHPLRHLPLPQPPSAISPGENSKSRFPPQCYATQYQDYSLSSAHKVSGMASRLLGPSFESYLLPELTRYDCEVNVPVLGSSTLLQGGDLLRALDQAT

Row | Compound | IC50 (HIF1a; [2]) | IC50 (HIF1a; [3]) | IC50 [1] | IC50 (HIF2a PANC; [2]) | IC50 (HIF2a PANC; [3])
1 | CCCCc1ccc(-c2noc(CCC(=O)NC(C)CC)n2)cc1 (stereo not drawn) | > 99 µM | > 99 µM | < 0.19 µM | < 0.19 µM | < 0.19 µM
2 | CNC(=O)CCc1nc(-c2ccc(C)cc2)no1 | > 99 µM | > 99 µM | inactive | 48 µM | > 99 µM
3 | CC(C)(C)c1ccc(-c2noc(CCC(=O)NC3CC3)n2)cc1 | > 99 µM | > 99 µM | < 0.19 µM | < 10 µM | < 0.19 µM
4 | CC(C)(C)c1ccc(-c2noc(CCC(=O)NCC3CCCO3)n2)cc1 (stereo not drawn) | > 99 µM | > 99 µM | < 0.19 µM | < 0.19 µM | < 0.19 µM
5 | CNC(=O)CCc1nc(-c2ccc(Cl)cc2)no1 | > 99 µM | > 99 µM | > 99 µM (inactive) | > 99 µM | > 99 µM
6 | CCc1ccc(-c2noc(CCC(=O)NC3CC3)n2)cc1 | > 99 µM | > 99 µM | > 99 µM (inactive) | > 99 µM | > 99 µM
7 | CCCCc1ccc(-c2noc(CCC(=O)NC)n2)cc1 | > 99 µM | > 99 µM | > 99 µM (inactive) | > 99 µM | > 99 µM
8 | CC(C)(C)c1ccc(-c2noc(CCC(=O)NCc3ccco3)n2)cc1 | > 99 µM | > 99 µM |  | < 0.19 µM | 
9 | O=C(O)CCc1nc(-c2ccccc2)no1 | > 99 µM | > 99 µM | > 99 µM (inactive) | > 99 µM | > 99 µM
10 | CCC(C)NC(=O)CCc1nc(-c2ccc(C(C)(C)C)cc2)no1 (stereo not drawn) | > 99 µM | > 99 µM | > 99 µM (inactive) | > 99 µM | > 99 µM
11 | CNC(=O)CCc1nc(-c2ccc(OC)cc2)no1 | > 99 µM | > 99 µM | > 99 µM (inactive) | > 99 µM | > 99 µM
12 | CCNC(=O)CCc1nc(-c2ccc(OCC)cc2)no1 | > 99 µM | > 99 µM | > 99 µM (inactive) | > 99 µM | > 99 µM
13 | CCNC(=O)CCc1nc(-c2ccccc2)no1 | > 99 µM | > 99 µM | > 99 µM (inactive) | > 99 µM | > 99 µM
14 | CC(C)(C)c1ccc(-c2noc(CCC(=O)NC3CCC3)n2)cc1 | > 99 µM | > 99 µM | < 0.19 µM | < 10 µM | < 0.19 µM
15 | CCc1ccc(-c2noc(CCC(=O)NC)n2)cc1 | > 99 µM | > 99 µM | > 99 µM (inactive) | > 99 µM | > 99 µM
16 | O=C(CCc1nc(-c2ccccc2)no1)NC1CC1 | > 99 µM | > 99 µM | > 99 µM (inactive) | > 99 µM | > 99 µM
17 | CC(C)(C)c1ccc(-c2noc(CCC(=O)Nc3ccccc3)n2)cc1 | > 99 µM | > 99 µM | < 0.19 µM | < 0.19 µM | < 0.19 µM
18 | CCNC(=O)CCc1nc(-c2cccc(OC)c2)no1 | > 99 µM | > 99 µM | > 99 µM (inactive) | > 99 µM | > 99 µM
19 | C=CCNC(=O)CCc1nc(-c2ccc(C(C)(C)C)cc2)no1 | > 99 µM | > 99 µM | < 0.19 µM | < 10 µM | < 0.19 µM
20 | CN(C)C(=O)CCc1nc(-c2ccc(C(C)(C)C)cc2)no1 | > 99 µM | > 99 µM | > 99 µM (inactive) | > 99 µM | > 99 µM
21 | CCNC(=O)CCc1nc(-c2ccccc2Cl)no1 | > 99 µM | > 99 µM | > 99 µM (inactive) | > 99 µM | > 99 µM
22 | CCNC(=O)CCc1nc(-c2ccc(C(C)C)cc2)no1 | > 99 µM | > 99 µM | > 99 µM (inactive) | > 99 µM | > 99 µM
23 | CCNC(=O)CCc1nc(-c2c(Cl)cccc2Cl)no1 | > 99 µM | > 99 µM | > 99 µM (inactive) | > 99 µM | > 99 µM
24 | CC(C)c1ccc(-c2noc(CCC(=O)NC3CC3)n2)cc1 | > 99 µM | > 99 µM | > 99 µM (inactive) | > 99 µM | > 99 µM
25 | CCOc1ccc(-c2noc(CCC(=O)NC)n2)cc1 | > 99 µM | > 99 µM | 1.2 µM | 1.72 µM | 0.673 µM
26 | CCNC(=O)CCc1nc(-c2cccc(F)c2)no1 | > 99 µM | > 99 µM | > 99 µM (inactive) | > 99 µM | > 99 µM
